Measurements of several laboratories.
Each line is one published result; the experiments were not run side by side.
Target: Mitogen-activated protein kinase kinase kinase kinase 3 (MAP4K3, Homo sapiens, UniProt Q8IVH8)
Residues used in one study (Q8IVH8 1-894): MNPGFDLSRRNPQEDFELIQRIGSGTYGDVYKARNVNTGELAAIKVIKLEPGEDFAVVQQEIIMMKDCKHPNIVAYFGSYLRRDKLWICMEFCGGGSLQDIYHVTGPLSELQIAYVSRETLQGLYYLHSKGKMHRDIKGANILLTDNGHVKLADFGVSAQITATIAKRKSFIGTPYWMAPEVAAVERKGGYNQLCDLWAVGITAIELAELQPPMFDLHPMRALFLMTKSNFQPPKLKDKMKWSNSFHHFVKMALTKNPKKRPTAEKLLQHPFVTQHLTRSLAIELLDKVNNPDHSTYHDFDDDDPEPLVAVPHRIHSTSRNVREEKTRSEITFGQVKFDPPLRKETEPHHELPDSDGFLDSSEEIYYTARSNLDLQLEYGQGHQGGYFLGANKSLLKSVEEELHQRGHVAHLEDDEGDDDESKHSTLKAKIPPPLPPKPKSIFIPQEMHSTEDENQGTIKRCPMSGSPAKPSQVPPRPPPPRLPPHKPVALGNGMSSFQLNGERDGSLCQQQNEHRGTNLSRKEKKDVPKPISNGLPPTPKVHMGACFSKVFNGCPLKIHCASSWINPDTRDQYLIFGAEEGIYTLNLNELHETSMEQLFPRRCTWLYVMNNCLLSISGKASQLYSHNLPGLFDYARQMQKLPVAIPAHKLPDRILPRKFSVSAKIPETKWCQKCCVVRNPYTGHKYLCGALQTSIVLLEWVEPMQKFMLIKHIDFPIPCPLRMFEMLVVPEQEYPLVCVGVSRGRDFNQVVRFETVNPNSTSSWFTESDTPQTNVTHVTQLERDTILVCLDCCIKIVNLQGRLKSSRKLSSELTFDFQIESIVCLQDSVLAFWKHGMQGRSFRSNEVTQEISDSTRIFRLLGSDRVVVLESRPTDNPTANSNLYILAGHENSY

| Compound | observed | technique | concentration | remaining binding [%] |
| --- | --- | --- | --- | --- |
| CCN1CCN(Cc2ccc(C(=O)Nc3ccc(C)c(Oc4ccc5c(c4)CC(=O)N5)c3)cc2C(F)(F)F)CC1 | binding | competition with immobilised ligand | 1 µM | 76 |
| CN(C)c1nccc(-c2cnn3ncccc23)n1 | binding |  | 1 µM | 100 |
| COc1ncc2cc3ccccc3nc2c1C#N | cell-free assay | competition with immobilised ligand | 5 µM | 100 |
| CN(c1nccc(-c2cnn3ncccc23)n1)C1CC1 | binding |  | 1 µM | 100 |
| Nc1c(C(=O)NCc2ccc(C(=O)NCCCC3CCCCC3)cc2)cnn1-c1ccccc1 | cell-free assay | competition with immobilised ligand | 0.1 µM | 100 |
| O=C(NCCCN1CCOCC1)c1ccc(Nc2nccc(-c3cc4ccccc4s3)n2)cc1 | binding | competition with immobilised ligand | 1 µM | 65 |
| O=C(N1CCS(=O)(=O)CC1)N1C[C@H](c2ccc(OC(F)(F)F)cc2)C[C@H](c2nc(C3CC3)no2)C1 | cell-free assay | competition with immobilised ligand | 1 µM | 100 |
| O=C(NCCCN1CCOCC1)c1ccc(Nc2ncc(Cl)c(-c3ccc(Cl)s3)n2)cc1 | binding | competition with immobilised ligand | 1 µM | 38 |
| O=C(Nc1cccnn1)N1CC(C/C=C/c2cncc(Oc3ccc(C(F)(F)F)cn3)n2)C1 | cell-free assay | competition with immobilised ligand | 1 µM | 100 |
| O=C(c1ccc(Nc2nccc(-c3cc4ccccc4s3)n2)cc1)N1CCC(N2CCCC2)CC1 | binding | competition with immobilised ligand | 1 µM | 93 |
| CN(CCCC(F)(F)F)c1nccc(-c2cnn3ncccc23)n1 | binding |  | 1 µM | 100 |
| Nc1cnc(N2CCc3cc(S(=O)(=O)Nc4c(F)cc(Cl)cc4F)cc(N4CCCC4=O)c32)nc1 | cell-free assay | competition with immobilised ligand | 1 µM | 93 |
| c1cncc(-c2cccc(Nc3nccc(NC4CCCCC4)n3)c2)c1 | binding | competition with immobilised ligand | 10 µM | 83 |
| F[C@@H]1CCN(c2nccc(-c3cnn4ncccc34)n2)C1 | binding |  | 1 µM | 100 |
| COc1cnc(Nc2cccc(S(N)(=O)=O)c2)nc1N1CCN(c2ccccc2)C(=O)C1 | binding | competition with immobilised ligand | 1 µM | 95 |
| c1cnn2ncc(-c3ccnc(N4CCC45COC5)n3)c2c1 | binding |  | 1 µM | 88 |
| CCS(=O)(=O)c1cc2cc(C[C@@](O)(CC(C)(C)c3ccc(F)cc3C(N)=O)C(F)(F)F)[nH]c2cn1 | cell-free assay | competition with immobilised ligand | 1 µM | 82 |
| N[C@@H]1CCN(c2nccc(-c3cnn4ncccc34)n2)C1 | binding |  | 1 µM | 76 |
| O=C(O)c1cc(-c2ccc(C3CCNCC3)cc2)c2ccc(-c3ccc(C(F)(F)F)cc3)cc2c1 | cell-free assay | competition with immobilised ligand | 1 µM | 100 |
| O=C(Nc1c[nH]nc1C(=O)NC1CCNCC1)c1cc(F)cc(F)c1 | binding | competition with immobilised ligand | 1 µM | 74 |
